This passage reports Activity and Activity (umolequiv/umol) results from ChEMBL document CHEMBL3865830, “Multifunctional diamine AGE/ALE inhibitors with potential therapeutical properties against Alzheimer's disease” (Eur J Med Chem, 2016).

Active and inactive are the calls of the source. No cut-off for these calls is given here.

Series [1] can be described thus: Reactive carbonyl species trapping activity of compound assessed as MDA adduct formation at 10 mM preincubated for 24 hrs with MDA measured after 0.5 hrs by LCMS analysis. The class given is physicochemical. The settings on record: 10000 µM.
Series [2] is described as follows: Reactive carbonyl species trapping activity of compound assessed as MDA adduct formation at 10 mM preincubated for 24 hrs with MDA measured after 24 hrs by LCMS analysis. It is filed as physicochemical. The settings on record: 10000 µM.
Series [3] can be described thus: Metal chelating activity of compound assessed as compound-Cu2+ complex formation at 1 mM after 10 mins in presence of CuSO4.5H2O by complexometric indicator murexide based UV-Vis spectrophotometric analysis. The class given is physicochemical. Particulars: 1000 µM. The essentials: (§1)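 Compound (0.02-2 mM) incubated with CuSO4 (120 µM) for 10 min at rt, in 10 mM hexamine/HCl with 10 mM KCl (pH 5.0), or in buffer/MeOH 75:25 for poorly soluble compounds. Murexide added, 1 min more. The A485/A520 ratio gives free Cu2+ from a CuSO4 calibration curve (0-125 µM). % chelation is taken by difference from the no-compound control; triplicates.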

Series [4] is described as follows: Metal chelating activity of compound assessed as compound-Cu2+ complex formation at 2 mM after 10 mins in presence of CuSO4.5H2O by complexometric indicator murexide based UV-Vis spectrophotometric analysis. The class given is physicochemical. Particulars: 2000 µM. The essentials:
as §1

Series [5] is described as follows: Metal chelating activity of compound assessed as compound-Cu2+ complex formation at 0.1 mM after 10 mins in presence of CuSO4.5H2O by complexometric indicator murexide based UV-Vis spectrophotometric analysis. The class given is physicochemical. The settings on record: 100 µM. In short, it runs like this:
as §1

Series [6] in a line: Metal chelating activity of compound assessed as compound-Cu2+ complex formation at 200 uM after 10 mins in presence of CuSO4.5H2O by complexometric indicator murexide based UV-Vis spectrophotometric analysis. It is filed as physicochemical. In short, it runs like this: as §1
Series [7] in a line: Reactive carbonyl species trapping activity of compound assessed as MGO adduct formation at 10 mM preincubated for 24 hrs with MGO measured after 24 hrs by LCMS analysis. The class given is physicochemical. Particulars: 10000 µM.
The species named for a further series is Rattus norvegicus. The series is described as follows: Cytotoxicity against rat […] PC12 cells assessed as reduction in cell viability at 10 to 100 uM after 24 hrs by WST8-based CCK8 assay. The class given is toxicity. The settings on record: pc-12, 24 h. The essentials: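 PC12 Adh cells (rat pheochromocytoma-derived) grown in F-12K with 2.5% FBS, 15% horse serum and pen/strep at 37 °C, 5% CO2. Seeded at 5×10^3 cells/well; treated at 80% confluency with 10 or 100 µM for 24 h. 10% DMSO served as positive cytotoxicity control. CCK-8 added for 1 h at 37 °C, absorbance read at 450 nm. Viability given as % of untreated cells; at least three experiments in triplicate.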
(In general: Tetrazolium assays rely on reduction of a dye to a coloured formazan, in cell work by metabolically active cells.)

A short description of series [8]: Reactive carbonyl species trapping activity of compound assessed as MGO adduct formation at 10 mM preincubated for 24 hrs with MGO measured after 1 hr by LCMS analysis. Particulars: 10000 µM. It is filed as physicochemical.
A short description of series [9]: Reactive carbonyl species trapping activity of compound assessed as MGO adduct formation at 10 mM preincubated for 24 hrs with MGO measured after 5 hrs by LCMS analysis. The class given is physicochemical. Particulars: 10000 µM.
The nature of series [10]: Reactive carbonyl species trapping activity of compound assessed as MDA adduct formation at 10 mM preincubated for 24 hrs measured after 15 mins by LCMS analysis. It is filed as physicochemical. The settings on record: 0.25 h, 10000 µM.
Series [11] is described as follows: Metal chelating activity of compound assessed as compound-Cu2+ complex formation at 0.05 mM after 10 mins in presence of CuSO4.5H2O by complexometric indicator murexide based UV-Vis spectrophotometric analysis. It is filed as physicochemical. The settings on record: 50 µM. The essentials: as §1
Series [12] in a line: Reactive carbonyl species trapping activity of compound assessed as MDA adduct formation at 10 mM preincubated for 24 hrs with MDA measured after 0.25 hrs by LCMS analysis. The class given is physicochemical. Particulars: 10000 µM.
Series [13] in a line: Metal chelating activity of compound assessed as compound-Cu2+ complex formation at 0.02 mM after 10 mins in presence of CuSO4.5H2O by complexometric indicator murexide based UV-Vis spectrophotometric analysis. Particulars: 20 µM. The class given is physicochemical. The essentials: as §1
A short description of series [14]: Reactive carbonyl species trapping activity of compound assessed as MDA adduct formation at 10 mM preincubated for 24 hrs with MDA measured after 1 hr by LCMS analysis. It is filed as physicochemical. The settings on record: 10000 µM.
A short description of series [15]: Antioxidant activity assessed as inhibition of AAPH-induced peroxyl radical generation measured as trolox equivalent at 10 uM preincubated for 30 mins followed by AAPH addition measured evey 60 secs for 60 cycles by ORAC-FL assay. The class given is functional. Particulars: in the assay text read “90 secs” for “60 secs”. In short, it runs like this: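 Fluorescein (12 nM) preincubated with compound (1-20 µM) or Trolox standard (1-50 µM) in D-PBS, at least 30 min at 37 °C. Reaction started with AAPH (30 mM). Fluorescence (ex 485/em 520 nm) read every 90 s for 60 cycles. Net AUC is converted to Trolox equivalents via the Trolox calibration line. Values are reported at 10 µM, from at least three independent experiments in triplicate.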

Series [16] is described as follows: Metal chelating activity of compound assessed as compound-Cu2+ complex formation at 0.08 mM after 10 mins in presence of CuSO4.5H2O by complexometric indicator murexide based UV-Vis spectrophotometric analysis. It is filed as physicochemical. The settings on record: 80 µM. The essentials: as §1
Series [17] is described as follows: Reactive carbonyl species trapping activity of compound assessed as MGO adduct formation at 10 mM preincubated for 24 hrs with MGO measured after 0.5 hrs by LCMS analysis. The class given is physicochemical. The settings on record: 10000 µM.
Series [18] can be described thus: Reactive carbonyl species trapping activity of compound assessed as MGO adduct formation at 10 mM preincubated for 24 hrs with MGO measured after 15 mins by LCMS analysis. The class given is physicochemical. Particulars: 0.25 h, 10000 µM.
A short description of series [19]: Metal chelating activity of compound assessed as compound-Cu2+ complex formation at 0.5 mM after 10 mins in presence of CuSO4.5H2O by complexometric indicator murexide based UV-Vis spectrophotometric analysis. It is filed as physicochemical. Particulars: 500 µM. In short, it runs like this: as §1
Series [20] can be described thus: Reactive carbonyl species trapping activity of compound assessed as MDA adduct formation at 10 mM preincubated for 24 hrs with MDA measured after 5 hrs by LCMS analysis. It is filed as physicochemical. The settings on record: 10000 µM.
Series [21] can be described thus: Reactive carbonyl species trapping activity of compound assessed as MGO adduct formation at 10 mM preincubated for 24 hrs with MGO measured after 0.25 hrs by LCMS analysis. The class given is physicochemical. Particulars: 10000 µM.
In another series the test system is PC-12. As to the kind of experiment: Neuroprotective activity against MGO-induced apoptosis in rat PC12 cells assessed as reduction DNA fragmentation at 100 uM preincubated for 1 hr followed by MGO addition after 24 hrs by ELISA. It is filed as functional, cell-based. The essentials:
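PC12 cells pretreated 1 h at 37 °C with compound (10 or 100 µM) in D-PBS, then exposed to MGO (2 mM) for 24 h. Lysates analysed by anti-histone/anti-DNA-peroxidase ELISA for cytoplasmic mono- and oligonucleosomes, with ABTS read-out at 405 nm. Cells without MGO were the control; MGO alone was the apoptosis standard.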
(In general: ELISA stands for enzyme-linked immunosorbent assay.)

As for `Cc1c(O)c(=O)ccn1CCCNC(=O)CCC(N)CN.Cl.Cl` (centres undefined), the Activity in series [1] was 82%; in [2] it was 99%; in [3] it was 93.45%; in series [4], 95.45%; in series [5] it was 40.91%; in [6] it was 66.7%. Further, the Activity in series [7] is listed as 100%; in the series listed under Rattus norvegicus, “Non-Toxic”; in [8] it was 100%; in [9] it was 100%; in series [10], 76%; in series [11] it was 24.69%. Also, the Activity in series [12] came out at 76%; in series [13], 11.03%; in series [14], 92%; in series [16], 35.1%; in series [17] it was 98%; in [18] it was 95%. Moreover, the results for the Activity in [19], in series [20] and in series [21] were 88.46%, 95% and 95%, respectively. The Activity (umolequiv/umol) in series [15] was 1.01.

For the molecule `Cl.Cl.NCC(N)CCC(=O)NCCCn1cccc(O)c1=O` (centres undefined), the Activity in series [1] is 75%; in [2], 93%; in series [3] it was 74.89%; in [4] it was 74.74%; in series [5], 42.39%; in series [6], 55.83%. In addition, the Activity is reported as 98% in [7]; “Non-Toxic” in the series filed under Rattus norvegicus; 97% in series [8]; 100% in series [9]; 20.77% in series [11]; 74% in series [12]. In addition, the Activity in series [13] turned out to be 11.11%; in series [14], 81%; in series [16], 37.47%; in [17], 98%; in series [18], 97%; in [19], 71.22%. In addition, the values for the Activity in [20] and in series [21] were 85% and 97%, respectively. The outcome with PC-12 was Active. Besides, the Activity (umolequiv/umol) in series [15] is 1.96.
